Results: publication PMC5402717 (Pain, 2017)
Entries after “also recorded” stand apart in the source; their conditions may differ. Blank lines part the entries; values can stand above or below the molecule they belong to.

Columns and labels:
[1] = system: PKG-1α; assay: PKG-1α activity in sciatic nerve segment after capsaicin injection; type: in vivo, rat; conditions: capsaicin 0.1 μM under the perineurium of the sciatic nerve, 30 minutes
Outline: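 Capsaicin (0.1 μM) injected under the sciatic nerve perineurium, with an equal vehicle volume into the contralateral nerve. After 30 min, the 1 cm segment containing the injection site was harvested and homogenized. Equal-protein samples were assayed for PKG-1α activity; N = 4.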

[2] = target: T1, purified bovine PKG-1α (Bos taurus, UniProt P00516); assay: In vitro protein kinase G assay; type: biochemical; conditions: for IC50: IC50 for PKG-1α
T1 sequence (P00516 1-671): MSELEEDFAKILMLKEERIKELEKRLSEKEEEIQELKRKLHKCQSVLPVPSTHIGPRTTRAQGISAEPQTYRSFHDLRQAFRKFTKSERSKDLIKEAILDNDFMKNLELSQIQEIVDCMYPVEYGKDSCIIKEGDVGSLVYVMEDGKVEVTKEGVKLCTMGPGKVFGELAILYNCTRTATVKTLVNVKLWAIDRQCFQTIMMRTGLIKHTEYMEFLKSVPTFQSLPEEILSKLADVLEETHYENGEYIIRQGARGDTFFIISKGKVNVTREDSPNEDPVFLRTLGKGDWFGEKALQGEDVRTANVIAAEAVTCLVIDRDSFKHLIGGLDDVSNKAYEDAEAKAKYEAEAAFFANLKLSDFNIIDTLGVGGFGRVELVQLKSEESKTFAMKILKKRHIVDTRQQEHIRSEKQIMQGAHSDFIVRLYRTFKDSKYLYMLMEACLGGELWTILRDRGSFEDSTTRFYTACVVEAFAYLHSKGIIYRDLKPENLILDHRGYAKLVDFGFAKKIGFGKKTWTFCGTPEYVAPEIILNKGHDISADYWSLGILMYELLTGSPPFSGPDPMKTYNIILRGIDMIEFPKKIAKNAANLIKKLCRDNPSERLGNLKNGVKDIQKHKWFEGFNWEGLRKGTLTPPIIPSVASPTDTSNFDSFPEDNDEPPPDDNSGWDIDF
Outline: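 Reaction started with 10 μM [32P]-ATP, run 20 min at 37°C, stopped with 50 mM EDTA. Peptide captured on phosphocellulose filters, counted by β-scintillation. IC50s are single determinations in duplicate.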

[3] = target: recombinant catalytic domain of human PKA (Homo sapiens, UniProt P17612); assay: In vitro cAMP-dependent kinase; type: biochemical
Outline: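 Recombinant human PKA catalytic domain with kemptide substrate; activity measured as 32P incorporation from [γ-32P]ATP in Tris buffer. Labeled peptide captured on cellulose phosphate filters and counted by β-scintillation. IC50s are single determinations run in duplicate.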

[4] = target: cardiac hERG potassium channel (Homo sapiens, UniProt Q12809); assay: hERG tail current recording; type: cell-based
Outline: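 hERG tail currents evoked by a voltage protocol applied every 10 s. Test compound applied cumulatively at 0.1, 0.3, 1.0, 3, 10 and 30 μM, 5 min per concentration, with 1 μM cisapride as positive control. Mean percent inhibition from 13 cells gave a 6-point curve, from which IC50 was calculated.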

[5] = Stability of N46 in plasma in vitro; type: in vitro ADME; conditions: rat plasma, 37°C
[6] = Tissue distribution of N46 in vivo; conditions: rat, tail vein injection
Outline: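 Test compound injected into the rat tail vein. Tissues homogenized in 0.1N sodium carbonate (2 mL) plus methanol (6 mL), centrifuged, and supernatant analyzed by LC/MS. C18 column, acetonitrile-water gradient 0-100% over 20 min, detection at 220 nm. Results corrected for % recovery using spiked standard curves.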

[7] = system: Sprague-Dawley rats; assay: CFA-induced thermal hyperalgesia; type: in vivo, rat
Outline: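 Male Sprague-Dawley rats (250-300 g) given 100 μL CFA intraplantar; one day later, test compound was given intrathecally at L4/L5 (15 μL, 1% DMSO/saline, saline flush) or into the tail vein (1 mL, quarter normal saline), vs vehicle. Hargreaves radiant heat test: glass at 30°C, 30 min acclimation, baseline latency ~10 s, 20 s cutoff. Both paws tested the following day, double-blind.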

[8] = system: Sprague-Dawley rats; assay: MIA-induced osteoarthritic knee joint pain; type: in vivo, rat; conditions: 5 nmol intra-articular 14 days after MIA
Outline: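 Baseline hind-limb weight bearing taken on day 0. Rats then received 3 mg MIA in 50 μL saline into the right knee and saline into the left. At 14 days, 5 nmol test compound or quarter-saline vehicle (50 μL) was given intra-articularly. Incapacitance tester: paw force averaged over 5 s, 3 trials per point, expressed as percent difference between limbs.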

[9] = system: Sprague-Dawley rats; assay: Capsaicin-induced mechanical hypersensitivity; type: in vivo, rat; conditions: 10 nmol N46 into hind paw, no capsaicin
Outline: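 Male Sprague-Dawley rats given 10 nmol test compound intraplantar, without capsaicin. von Frey hairs (0.4-15 g) applied for ~6 s each, up-down sequence starting at 2 g. 50% paw withdrawal threshold calculated by the Chaplan method at set times after injection; n = 15 per group; double-blind.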

[10] = Heart rate and blood pressure monitoring after N46 injection; type: in vivo, rat; conditions: injected 1uM N46, monitored 30 minutes; data not shown
Outline: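 Heart rate and systolic and diastolic blood pressure recorded for a 30 min baseline, then 1uM test compound injected and monitoring continued for 30 min.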

[11] = General observation for abnormalities or deficits; type: in vivo, rat; conditions: N46-injected rats
[12] = system: panel of 274 kinases; assay: Kinase panel screening, overall selectivity; type: biochemical
[13] = target: PKG-1α; conditions: cited from earlier work

cardiac hERG potassium channel, sequence (Q12809 whole entry): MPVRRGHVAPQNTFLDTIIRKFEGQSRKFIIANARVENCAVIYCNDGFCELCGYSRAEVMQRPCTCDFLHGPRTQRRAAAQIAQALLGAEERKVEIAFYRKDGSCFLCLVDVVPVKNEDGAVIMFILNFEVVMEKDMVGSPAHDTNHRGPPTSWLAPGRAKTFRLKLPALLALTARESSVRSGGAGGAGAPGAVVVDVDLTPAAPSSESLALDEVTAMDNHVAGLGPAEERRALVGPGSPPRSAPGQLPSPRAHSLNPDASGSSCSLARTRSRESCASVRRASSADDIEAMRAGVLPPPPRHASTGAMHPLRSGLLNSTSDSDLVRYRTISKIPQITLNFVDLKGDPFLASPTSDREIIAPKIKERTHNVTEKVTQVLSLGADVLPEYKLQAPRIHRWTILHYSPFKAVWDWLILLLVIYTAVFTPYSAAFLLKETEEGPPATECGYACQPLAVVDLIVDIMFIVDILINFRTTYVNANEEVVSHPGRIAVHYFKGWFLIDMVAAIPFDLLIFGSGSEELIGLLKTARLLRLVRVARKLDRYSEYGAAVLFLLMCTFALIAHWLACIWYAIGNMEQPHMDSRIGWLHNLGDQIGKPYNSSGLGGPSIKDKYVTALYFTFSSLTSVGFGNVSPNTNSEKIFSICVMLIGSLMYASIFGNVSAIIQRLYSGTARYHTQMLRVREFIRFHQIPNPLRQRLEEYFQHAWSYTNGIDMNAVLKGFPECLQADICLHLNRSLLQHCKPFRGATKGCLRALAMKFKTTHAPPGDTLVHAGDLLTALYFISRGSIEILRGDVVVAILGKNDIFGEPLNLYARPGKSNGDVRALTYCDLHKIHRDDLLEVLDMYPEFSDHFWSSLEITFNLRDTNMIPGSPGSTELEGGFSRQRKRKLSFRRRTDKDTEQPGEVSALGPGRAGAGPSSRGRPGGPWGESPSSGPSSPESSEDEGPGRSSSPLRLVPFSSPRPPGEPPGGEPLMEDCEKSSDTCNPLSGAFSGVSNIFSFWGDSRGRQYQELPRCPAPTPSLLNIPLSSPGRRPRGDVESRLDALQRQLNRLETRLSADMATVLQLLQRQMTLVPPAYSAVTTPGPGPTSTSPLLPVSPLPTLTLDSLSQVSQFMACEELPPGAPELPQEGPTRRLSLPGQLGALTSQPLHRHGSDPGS

Compound: COc1cc(CNC(=O)CCCC/C=C/C(C)C)ccc1O [capsaicin]
PKG-1α in the nerve segment that was active [1]: 40 ± 15%

fold difference of IC50, PKA versus PKG-1α [2]: 714 fold
IC50 [2]: 7.5 nM
IC50 ([2]; 10 μM ATP, 37°C, 20 minutes): 7 nM
type of inhibition of PKG-1α (kinetic studies) ([2]; data not shown): noncompetitive inhibitor
IC50 [3]: 5000 nM
stability in plasma (time stable) [5]: at least 7 hours
presence in the CNS [6]: not detected in the CNS
number of kinases inhibited more than 50% ([12]; 750 nM N46): 12
off-target hit rate (kinases inhibited by more than 50%) ([12]; 12 out of 274, dose of N46 where PKG-1 was inhibited 100%): 4.4%
Compound: CCCOc1ccc(OC)c(F)c1C(=O)c1ccc(C(=O)N[C@@H]2CNC[C@H]2NC(=O)c2ccc3[nH]ncc3c2)cc1 [N46, N-((3R,4R)-4-(4-(2-fluoro-3-methoxy-6-propoxybenzoyl)benzamido)pyrrolidin-3-yl)-1H-indazole-5-carboxamide]
IC50 [4]: 4470 nM
thermal hyperalgesia (PWL), CFA-injected paw ([7]; 0.25 nmol intrathecal 1 day after CFA, measured post-CFA day 2, vs vehicle): marked reduction
thermal hyperalgesia (PWL), CFA-injected paw ([7]; 1 nmol into the tail vein 1 day after CFA, 24 hours later, vs vehicle): significantly increased the PWL; also recorded: significantly reduced the heat hyperalgesia
duration of relief after a single injection ([7]; CFA model): at least 24 hours
thermal threshold, contralateral noninflamed paw ([7]; N46 intrathecal): no significant changes
duration of relief after a single injection [8]: 7 days
weight bearing distribution ([8]; days 15 and 21, vs vehicle): significant improvement in weight bearing distribution; also recorded: significantly reversed the MIA-induced shift in weight bearing
mechanical threshold, N46 alone [9]: had no effect
heart rate and systolic and diastolic blood pressure [10]: no significant effect
sedation [11]: no evidence of sedation

Compound: COC(=O)[C@@]1(OC)C[C@H]2O[C@]1(C)n1c3ccccc3c3c4c(c5c6ccccc6n2c5c31)C(=O)N(C)C4 [KT5823]
Ki [13]: 234 nM

Compound: Nc1nc2c(nc(Sc3ccc(Cl)cc3)n2[C@@H]2O[C@@H]3CO[P@@](=O)(S)O[C@H]3[C@H]2O)c(=O)[nH]1 [RPG, Rp-8-pCPT-cGMPS, reference compound]
thermal hyperalgesia (PWL), CFA-injected paw ([7]; 250 nmol intrathecal 1 day after CFA, PWL measured the following day, vs vehicle): alleviated significantly; also recorded: significant improvement in mean PWL
thermal threshold, contralateral noninflamed paw ([7]; RPG intrathecal): no significant changes
Ki [13]: 500 nM
